Laboratory results published in ChEMBL document CHEMBL1275508, “Edelfosine induces an apoptotic process in Leishmania infantum that is regulated by the ectopic expression of Bcl-XL and Hrk” (2008).

Experiments:
Leishmania infantum [1] = assay: Antimicrobial activity against Leishmania infantum promastigotes; type: functional; settings: read-out: LD50 (the source's name)
Procedure, shortened: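 L. infantum promastigotes (M/CAN/ES/96/BCN150 MON-1), exponentially growing at 2 × 10^6 parasites/ml, incubated 24 h with increasing drug concentrations; stained with 5 µM propidium iodide and dead (PI-positive) parasites counted by flow cytometry; 50% lethal dose estimated from concentration–response fit.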

Leishmania infantum [2] = assay: Antimicrobial activity against Leishmania infantum promastigotes assessed as increase in DNA degradation after 24 hrs by flow cytometry; type: functional, organism-based
Procedure, shortened: (§1)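 Exponentially growing L. infantum promastigotes (2 × 10^6/ml, strain M/CAN/ES/96/BCN150 MON-1) exposed 24 h to increasing drug concentrations; DNA content analysed by flow cytometry, scoring percentage of hypodiploid cells as DNA degradation.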

Leishmania infantum [3] = assay: Antimicrobial activity against Leishmania infantum promastigotes assessed as increase in hypodiploid cell formation after 24 hrs by flow cytometry; type: functional, organism-based; procedure, shortened: as §1
Leishmania infantum [4] = assay: Induction of apoptosis in wild-type Leishmania infantum promastigotes cells at 40 uM after 24 hrs by TUNEL assay; type: functional
Procedure, shortened: (§2)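 Wild-type promastigotes or those transfected with empty pX63, pX63-bcl-XL (HA-tagged) or pX63-hrk (FLAG-tagged) left untreated or exposed to 40 µM drug for 24 h; DNA nicks labelled by TUNEL, imaged by confocal microscopy with PI and DIC; percentage TUNEL-positive cells from image analysis, mean ± SD, n = 3.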

Leishmania infantum [5] = assay: Induction of apoptosis in Leishmania infantum promastigotes cells harboring pX63 expression vector at 40 uM after 24 hrs by TUNEL assay; type: functional; procedure, shortened: as §2
Leishmania infantum [6] = assay: Induction of apoptosis in Leishmania infantum promastigotes cells harboring with plasmid pX63 carrying Hrk gene at 40 uM after 24 hrs by TUNEL assay; type: functional; procedure, shortened: as §2
Leishmania infantum [7] = assay: Induction of apoptosis in Leishmania infantum promastigotes cells harboring with plasmid pX63 carrying Bcl-XL gene at 40 uM after 24 hrs by TUNEL assay; type: functional; procedure, shortened: as §2

Structure (SMILES) | LC50 (Leishmania infantum [1]) | Activity (Leishmania infantum [2]) | Activity (Leishmania infantum [3]) | Activity (Leishmania infantum [4]) | Activity (Leishmania infantum [5]) | Activity (Leishmania infantum [6]) | Activity (Leishmania infantum [7])
CCCCCCCCCCCCCCCCOP(=O)([O-])OCC[N+](C)(C)C [MILTEFOSINE] | 47 µM | Dose-dependent effect | Dose-dependent effect | – | – | – | –
CCCCCCCCCCCCCCCCCCOCC(COP(=O)([O-])OCC[N+](C)(C)C)OC (stereo not given) [EDELFOSINE] | 27 µM | Dose-dependent effect | Dose-dependent effect | 42.5% | 47.4% | 92.5% | 26.7%
